Test results as given in ChEMBL document CHEMBL1142571, “Antiprotozoal compounds from Psorothamnus polydenius” (J Nat Prod, 2005).
In brackets after ≈: the same amount, converted by molar mass.

Legend:
[1] = tested on: Leishmania donovani; assay: Antileishmanial activity against Leishmania donovani MHOM/SD/62/1S-CL2D axenic amastigotes after 3 days by tetrazolium dye method; type: functional, organism-based; conditions: 72 h
Summary of the method: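 L. donovani amastigote-like parasites grown axenically were exposed to compounds for three days. Viability was read with the tetrazolium-based CellTiter reagent.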

[2] = tested on: Trypanosoma brucei brucei; assay: Antitrypanosomal activity against blood stream-form of Trypanosoma brucei brucei MITat1.2 after 72 hrs by MTT assay; type: functional, organism-based
Summary of the method: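 Late-log bloodstream-form T. b. brucei in HMI-9 were incubated with or without compound for 72 h at 37 °C under 5% CO2. MTT (25 µL of a 5 mg/mL stock) was added for 2 h, then 10% SDS in 50% aqueous DMF for 3-4 h. OD was read at 570 nm, and IC50 is 50% growth inhibition versus untreated control.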

[3] = tested on: Vero; assay: Cytotoxicity against african green monkey Vero cells after 72 hrs by cell-titer assay; type: cell-based; conditions: Chlorocebus sabaeus
Summary of the method: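 Vero cells (1000/well) in Eagle's MEM with Earle's salts, penicillin/streptomycin and 10% FBS were seeded with serial compound dilutions for 72 h at 37 °C under 5% CO2. CellTiter reagent was then added for 12-14 h, and absorbance was read at 490 nm.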

[4] = tested on: J774.A1; assay: Cytotoxicity against mouse J774A1 cells after 72 hrs by cell-titer assay; type: cell-based; conditions: J774.A1, 72 h
Summary of the method: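 J774 A.1 macrophages (5000/well) in DMEM with penicillin/streptomycin and 10% FBS were seeded with serial compound dilutions for 72 h at 37 °C under 5% CO2. Viability was read by CellTiter, with 12-14 h color development and absorbance at 490 nm.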

[5] = tested on: Leishmania mexicana; assay: Antileishmanial activity against Leishmania mexicana MNYC/BZ/62/M379 infected in C57BL/6 mouse peritoneal macrophages assessed as reduction in infection at 12.5 ug/ml after 72 hrs relative to control; type: functional; design: scale not given: the % may be the effect or the level left
Summary of the method: (§1)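 Mouse peritoneal macrophages were infected with promastigotes in supplemented DMEM on chamber slides for 24 h at 33 °C under 5% CO2. They were washed with HBSS and given serial drug dilutions for 72 h. Cells were then methanol-fixed and stained with 0.04% Giemsa for 35 min. At least 200 cells per sample were counted under oil immersion, and the value is the % decrease in infected macrophages versus untreated wells.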

[6] = tested on: Leishmania mexicana; assay: Antileishmanial activity against Leishmania mexicana MNYC/BZ/62/M379 infected in C57BL/6 mouse peritoneal macrophages assessed as reduction in infection at 6.3 ug/ml after 72 hrs relative to control; type: functional; design: scale not given: the % may be the effect or the level left; summary of the method: as §1
[7] = tested on: Leishmania mexicana; assay: Antileishmanial activity against Leishmania mexicana MNYC/BZ/62/M379 infected in C57BL/6 mouse peritoneal macrophages assessed as reduction in infection at 3.1 ug/ml after 72 hrs relative to control; type: functional; design: scale not given: the % may be the effect or the level left; summary of the method: as §1
[8] = Selectivity for Leishmania donovani MHOM/SD/62/1S-CL2D axenic amastigotes over african green monkey Vero cells
[9] = tested on: Leishmania mexicana; assay: Antileishmanial activity against Leishmania mexicana MNYC/BZ/62/M379 infected in C57BL/6 mouse peritoneal macrophages assessed as reduction in infection at 0.116 ug/ml after 72 hrs relative to control; type: functional; design: scale not given: the % may be the effect or the level left; summary of the method: as §1
[10] = tested on: Leishmania mexicana; assay: Antileishmanial activity against Leishmania mexicana MNYC/BZ/62/M379 infected in C57BL/6 mouse peritoneal macrophages assessed as reduction in infection at 0.029 ug/ml after 72 hrs relative to control; type: functional; design: scale not given: the % may be the effect or the level left; summary of the method: as §1
[11] = tested on: Leishmania mexicana; assay: Antileishmanial activity against Leishmania mexicana MNYC/BZ/62/M379 infected in C57BL/6 mouse peritoneal macrophages assessed as reduction in infection at 0.014 ug/ml after 72 hrs relative to control; type: functional; design: scale not given: the % may be the effect or the level left; summary of the method: as §1
[12] = tested on: Leishmania mexicana; assay: Antileishmanial activity against Leishmania mexicana MNYC/BZ/62/M379 infected in C57BL/6 mouse peritoneal macrophages assessed as reduction in infection at 25 ug/ml after 72 hrs relative to control; type: functional; design: scale not given: the % may be the effect or the level left; summary of the method: as §1
[13] = tested on: Leishmania mexicana; assay: Antileishmanial activity against Leishmania mexicana MNYC/BZ/62/M379 infected in C57BL/6 mouse peritoneal macrophages assessed as reduction in infection at 50 ug/ml after 72 hrs relative to control; type: functional; design: scale not given: the % may be the effect or the level left; summary of the method: as §1

With `COc1c(C)c(O)c(C)c(O)c1C(=O)/C=C/c1ccccc1` as the compound, how does the IC50 [1] read?
Its IC50 is 5 µg/mL (≈ 16.8 µM).

What about the IC50 [2] of the same compound?
Its IC50 is 6.3 µg/mL (≈ 21.1 µM).

And the IC50 [3]?
The IC50 was 12.9 µg/mL (≈ 43.2 µM).

And the IC50 [4]?
The IC50 was 7.7 µg/mL (≈ 25.8 µM).

And the Activity [5]?
Its Activity is 96%.

And the Activity [6]?
Its Activity is 61%.

And the Activity [7]?
The Activity was 28%.

What about the “Ratio IC50” value [8] of the same compound?
The value was 2.6.

What does the source list for `COc1c(C)c(O)c(C)c(O)c1C(=O)/C=C/c1ccccc1O`?
IC50 [1]: 7.5 µg/mL (≈ 23.9 µM); IC50 [2]: 6.8 µg/mL (≈ 21.6 µM); IC50 [3]: 13.3 µg/mL (≈ 42.3 µM); IC50 [4]: 9.3 µg/mL (≈ 29.6 µM); Activity [5]: 96%; Activity [6]: 34%; Activity [7]: 6%; Ratio IC50 [8]: 1.8

Which results are given for `C[C@@H]1[C@H](O)[C@@H](C)/C=C/C=C/C=C/C=C/C=C/C=C/C=C/[C@H](O[C@@H]2O[C@H](C)[C@@H](O)[C@H](N)[C@@H]2O)C[C@@H]2O[C@](O)(C[C@@H](O)C[C@@H](O)[C@H](O)CC[C@@H](O)C[C@@H](O)CC(=O)O[C@H]1C)C[C@H](O)[C@H]2C(=O)O` [AMPHOTERICIN B]?
Activity [9]: 95%; Activity [10]: 85%; Activity [11]: 59%

Which results are given for `COC1=C(C)C(=O)C(C)(C)C(=O)/C1=C1\C=Cc2ccccc2O1` [DALRUBONE]?
IC50 [1]: 7.5 µg/mL (≈ 24.2 µM); IC50 [2]: 21.6 µg/mL (≈ 69.6 µM); IC50 [3]: 44.5 µg/mL (≈ 143 µM); IC50 [4]: 30.1 µg/mL (≈ 97 µM); Activity [5]: 41%; Activity [6]: 1%; Activity [12]: 97%; Ratio IC50 [8]: 5.9

With `Cc1c(O)c(C)c2c(c1O)C(=O)C[C@@H](c1ccccc1)O2` [DEMETHOXYMATTEUCINOL] as the compound, how does the IC50 [1] read?
The IC50 was greater than 100 µg/mL.

What about the IC50 [2] of the same compound?
The IC50 was 28.9 µg/mL (≈ 102 µM).

What about the IC50 [3] of the same compound?
Its IC50 is greater than 50 µg/mL.

And the IC50 [4]?
The IC50 was greater than 50 µg/mL.

Which results are given for `O=C1C[C@@H](c2ccc(O)c(O)c2)Oc2cc(O)cc(O)c21` [ERIODICTYOL]?
IC50 [1]: 25 µg/mL (≈ 86.7 µM); IC50 [2]: 25 µg/mL (≈ 86.7 µM); IC50 [3]: 36.5 µg/mL (≈ 127 µM); IC50 [4]: 32.8 µg/mL (≈ 114 µM); Activity [5]: 30%; Activity [12]: 55%; Activity [13]: 76%

What does the source list for `N=C(N)c1ccc(OCCCCCOc2ccc(C(=N)N)cc2)cc1` [PENTAMIDINE]?
IC50 [1]: 1.4 µg/mL (≈ 4.11 µM); IC50 [2]: 0.007 µg/mL (≈ 0.0206 µM); IC50 [3]: > 50 µg/mL; IC50 [4]: 12.9 µg/mL (≈ 37.9 µM)

With `Cc1ccc(C(=O)Nc2ccc(S(=O)(=O)O)c3cc(S(=O)(=O)O)cc(S(=O)(=O)O)c23)cc1NC(=O)c1cccc(NC(=O)Nc2cccc(C(=O)Nc3cc(C(=O)Nc4ccc(S(=O)(=O)O)c5cc(S(=O)(=O)O)cc(S(=O)(=O)O)c45)ccc3C)c2)c1` [SURAMIN] as the compound, how does the IC50 [2] read?
The IC50 was 0.193 µg/mL (≈ 0.149 µM).
